High-throughput results as filed in PubChem BioAssay.
IDE cell activ – boosts human insulin-degrading enzyme activity in HEK cells; actives 0.073% (n = 340,000); activation, % at 5.96 µM; AID 493087; FAbeta-B cleavage, fluorescence polarization; 0% vehicle, 100% cell-free pure enzyme wells; P14735;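 active = activation above the mean of all tested compounds plus 3 SD, set per screening campaign, cut at about 17% in these data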
IDE cell inh – inhibitors of human insulin-degrading enzyme in cells. P14735. HEK cells, FAbetaB cleavage, fluorescence polarization. inhibition, % at 5.59 µM. actives 0.41% (n = 320,000). AID 434962;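 active = percent inhibition above the average of all tested compounds plus 3 SD, set per screening campaign, cut at about 16% in these data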;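 also: IDE supplied by intact live HEK cells; FP after avidin binding of uncleaved biotin substrate so inhibition keeps polarization high; 0% = DMSO wells and 100% = 60 µM reference IDE inhibitor Ii1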
ASAP1 inh – inhibitors of human ASAP1 ArfGAP activity. Q9ULH1. ASAP1-stimulated ARF1 GTP hydrolysis, GDP FP detection. inhibition, % at 16.5 µM. actives 0.19% (n = 360,000). AID 624377; in the data active = inhibition above about 25%;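 also: 0% = vehicle with enzyme and substrate and 100% = no enzyme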
Target sequence (Q9ULH1 325-724 limits assumed): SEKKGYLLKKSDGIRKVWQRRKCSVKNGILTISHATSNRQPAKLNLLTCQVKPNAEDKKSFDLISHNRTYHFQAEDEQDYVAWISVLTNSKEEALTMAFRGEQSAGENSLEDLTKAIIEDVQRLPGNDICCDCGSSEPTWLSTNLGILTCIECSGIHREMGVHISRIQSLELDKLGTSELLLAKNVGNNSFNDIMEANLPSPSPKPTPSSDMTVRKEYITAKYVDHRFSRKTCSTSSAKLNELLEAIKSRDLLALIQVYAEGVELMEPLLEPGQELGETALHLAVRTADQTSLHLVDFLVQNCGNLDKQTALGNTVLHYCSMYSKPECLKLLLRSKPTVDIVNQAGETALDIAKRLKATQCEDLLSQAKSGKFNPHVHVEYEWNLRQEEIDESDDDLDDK
ARFGAP1 inhibitor – inhibits rat ARF GTPase activating protein 1; Q62848; Arfgap1-stimulated ARF1 GTP hydrolysis, GDP FP detection; inhibition, % at 16.5 µM; actives 0.26% (n = 360,000); AID 651572;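 active = inhibition above a per-plate limit, mean inhibition of low control wells plus 3 SD, cut at about 25% in these data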;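 also: 0% = DMSO wells with enzyme and 100% = wells lacking Arfgap1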
Target sequence (Q62848 1-136 limits assumed): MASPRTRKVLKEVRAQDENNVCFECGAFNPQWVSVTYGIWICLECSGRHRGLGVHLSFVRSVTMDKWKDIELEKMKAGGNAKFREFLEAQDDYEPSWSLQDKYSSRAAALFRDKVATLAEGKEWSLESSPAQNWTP
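Material: truncated rat Arfgap1 GAP domain; Incubation: compound-enzyme preincubation 20 min, reaction 120 min, detection 60 min, 25 °C; Read-out: percent inhibition of Arfgap1-stimulated GTP hydrolysis; Technique: FP, GDP Alexa 633 tracer displaced from anti-GDP antibody, 620/688 nm; Controls: No-Arfgap1 wells (100%) versus DMSO full-reaction wells (0%); Replication: single well per compound.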
PREPL inhibitor – inhibitors of human prolyl oligopeptidase-like enzyme PREPL. Q4J6C6. recombinant PREPL, fluorescence polarization activity-based probe. inhibition, % at 5.96 µM. actives 0.68% (n = 320,000). AID 2751; in the data active = inhibition above about 43%;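 also: 0% = enzyme with DMSO and 100% = wells lacking enzyme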
IDE cell inh cf – cellular human IDE inhibition, confirmation | shares compounds with IDE cell inh | inhibition, % at 5.59 µM | AID 435028 | actives 51% (n = 1,200) | HEK cells, FAbetaB cleavage, fluorescence polarization;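 active = mean inhibition across triplicate wells above the cutoff set by the earlier primary insulin-degrading enzyme screen, cut at about 16% in these data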;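 also: 0% = DMSO wells and 100% = 60 µM reference IDE inhibitor Ii1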
HEK293 tox – HEK cell cytotoxicity, counter-screen for IDE inhibitors | inhibition, % at 5.59 µM | shares compounds with IDE cell inh | actives 28% (n = 1,200) | HEK293 cytotoxicity, ATP luminescence; in the data active = inhibition above about 22%;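 also: 0% = vehicle wells and 100% = reference cytotoxic drug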
* marks the source's active call; other numbers are inactive results; i = inactive; · = no result shown. Rows were chosen to be rich in hits. Some 1.2% of all compounds tested hit in one or more screens of this group.

SMILES	IDE cell activ	IDE cell inh	ASAP1 inh	ARFGAP1 inhibitor	PREPL inhibitor	IDE cell inh cf	HEK293 tox
O=C(CCc1ccccc1)N1CCN(c2ccccn2)CC1	-6.8	5.4	-3.1	12.3	-7.0	·	·
COc1ccc(C(=O)CSc2n[nH]c(=O)n2Cc2ccco2)cc1	3.2	17.7*	-2.3	0.6	1.3	9.7	11.8
Cc1ccc(N2CCN(CCc3nc4cc(NC(=O)c5ccco5)ccc4n3C)CC2)cc1	-1.5	19.4*	-5.8	6.9	10.0	7.7	21.1
Cc1nc2cc(C(=O)O)ccc2n1C1CCCCC1	0.2	-3.9	-7.1	-1.3	3.4	·	·
CCOc1ccc(N2C(=O)S/C(=C\c3ccc(O)c(OC)c3)C2=O)cc1	-11.4	19.2*	-11.3	-19.6	20.4	20.5*	6.9
COC(=O)C1=C(C)N(Cc2ccccc2C(F)(F)F)C(=NCc2ccc3c(c2)OCO3)NC1c1cccc(C(F)(F)F)c1 (configuration not stated)	·	·	7.1	6.0	·	·	·
C=CCn1c(O)c(N=NC(=S)Nc2ccc(OC)cc2)c2ccccc21	4.2	16.8*	4.5	1.4	1.9	-1.1	56.6*
Fc1ccc(-c2ccnc(=S)[nH]2)cc1	-23.9	39.6*	-5.4	-3.8	17.1	7.6	12.1
C[C@@H]1COc2cc(N3CC[C@H](O)C3)ccc2S(=O)(=O)N1	·	·	10.6	3.5	·	·	·
CC1CCN(c2ccc3c(c2)S(=O)(=O)c2cccc(C(=O)NCc4cccc(F)c4)c2C3=O)CC1	-13.0	24.1*	-4.3	-10.2	-4.9	32.1*	22.7*
COCCN1C(=O)/C(=C/c2ccc(N3CCCC3)cc2C)SC1=S	-25.1	48.8*	-0.5	-1.2	0.7	57.2*	14.9
CCCC(=O)N1CCN(c2nc3ccc(Br)cc3s2)CC1	-8.5	14.9	4.0	0.7	17.8	·	·
Cc1ccc(S(=O)(=O)CC(=O)N2CCN(c3ccc([N+](=O)[O-])cc3)CC2)cc1	-1.0	19.0*	2.5	-11.5	-12.1	1.0	23.2*
CC[n+]1ccc(/C=C/c2c[nH]c3ccccc23)cc1	-14.1	24.2*	-0.4	-2.1	-5.4	40.9*	70.5*
Cc1cccc(-c2onc3ccc(C(=O)/C=C/N(C)C)cc23)c1	-20.4	-0.1	-5.5	-0.4	4.7	·	·
N#C/C(=C\c1ccc(-c2ccccc2C(=O)O)o1)c1nc2ccccc2[nH]1	-38.3	31.5*	11.3	16.9	18.4	53.4*	3.5
CN(C)S(=O)(=O)c1ccc(NC(=O)CSc2ncnc3ccccc23)cc1	-7.6	19.3*	-5.6	13.6	-6.8	1.4	11.0
CC(=O)Nc1sc(C)c(C)c1C(=O)OCC(=O)N(CCC#N)c1cc(C)cc(C)c1	-0.1	·	-2.0	-18.4	·	·	·
Cc1nnsc1C(=O)N/N=C/c1ccc2ccccc2c1O	-73.5	90.1*	-1.4	14.6	23.7	113.5*	112.6*
COc1cc(/C=C2\SC(=O)N(CC(=O)Nc3ccccc3F)C2=O)cc(Cl)c1O	-138.4	47.8*	-7.5	6.0	-9.3	95.6*	17.2
Cc1nc2ccccc2c(=O)n1NC(=O)Cc1ccc([N+](=O)[O-])cc1	5.6	-0.1	2.5	-0.6	3.4	·	·
CCC[C@H](CN[C@@H](CNC)[C@H](C)CC)NCCc1cc(C(F)(F)F)cc(C(F)(F)F)c1	7.7	5.7	-6.0	6.4	42.4	·	·
O=C(COC(=O)c1ccc(O)cc1)Nc1cc(S(=O)(=O)N2CCOCC2)ccc1Cl	4.0	-5.2	7.6	-0.4	8.0	·	·
CN(C)c1ccc(/C=C/C(=O)c2c(O)c3ccccc3oc2=O)cc1	-71.0	24.9*	16.4	1.7	-4.6	36.5*	4.8
Cc1ccc(NC(=O)CN2CCN(C(=O)c3ccco3)CC2)cc1	-0.2	-3.0	3.2	15.4	-0.7	·	·
SMILES	IDE cell activ	IDE cell inh	ASAP1 inh	ARFGAP1 inhibitor	PREPL inhibitor	IDE cell inh cf	HEK293 tox
O=C(NCC1CCCO1)c1cccc(C(=O)NCC2CCCO2)c1 (configuration not stated)	3.3	1.1	-1.5	-0.7	-5.2	·	·
Cn1c(SCC(=O)NCCc2ccc(S(N)(=O)=O)cc2)nc2ccccc2c1=O	-56.4	40.7*	-7.8	12.8	7.5	8.7	7.5
Cc1cc(C)n2nnnc2n1	3.5	5.2	-1.5	4.9	10.2	·	·
COc1cc(/C=C2/C(=O)NN(c3ccc(F)cc3)C2=O)cc(Cl)c1O	-1.1	3.4	-11.1	11.8	0.2	·	·
CCN(CC)C(=O)C1=C(C)N(CCC2=CCCCC2)C(=O)C(CC(=O)NCc2ccco2)C1 (configuration not stated)	·	·	1.1	-5.2	·	·	·
O=C(Nc1ccc2ccccc2c1)c1ccc2[nH]c(=O)c(=O)[nH]c2c1	-18.9	20.2*	9.0	-12.6	25.0	12.6	9.6
Cc1cccc(NC(=O)c2cc3n(n2)C(C(F)(F)F)CC(c2ccc4c(c2)OCO4)N3)c1 (configuration not stated)	-0.6	-1.7	-11.4	10.9	13.8	·	·
CC(=O)c1sc(N/N=C\c2ccccc2O)nc1C	-37.4	30.7*	5.5	11.3	14.0	47.5*	6.1
C=CCN1C(=O)/C(=C\c2ccc(OC(=O)c3ccco3)c(OC)c2)SC1=S	-77.2	32.5*	-5.6	-3.1	20.6	143.3*	10.6
COc1ccc([C@@H]2C[C@H]3CN(c4ccccc4)C(=O)[C@]34CCCN24)c(OC)c1OC	-12.6	21.8*	-3.2	16.2	0.8	7.7	13.7
O=C(NCCN1CCOCC1)c1ccc(-c2ccccc2)cc1	-14.8	18.6*	·	·	7.4	4.3	7.2
CCNC(=S)N1CCN(c2nc(-c3ccc(F)cc3)cs2)CC1	-16.5	19.2*	-1.2	-3.3	24.9	6.1	15.4
Cc1cc(/C=C(/C#N)c2nc3ccccc3[nH]2)c(C)n1-c1ccccc1C(=O)O	-6.5	11.4	14.2	-2.5	-1.8	·	·
Nc1ccc2ccc(N)cc2c1	·	·	6.7	10.0	·	·	·
COC1=CC(=Cc2c(N)n3nc(CC(=O)N4CCOCC4)sc3nc2=O)C=C(OC)C1=O	-99.8	120.6*	8.2	2.5	-9.3	25.9*	6.2
C[C@@H]1CN([C@@H](C)CO)C(=O)CCCn2cc(nn2)CO[C@H]1CN(C)C(=O)Nc1cccc(Oc2ccccn2)c1	·	·	1.4	5.4	·	·	·
Cn1cc(SCC(=O)NC2CCCC2)c2ccccc21	-3.8	-1.7	4.4	-2.0	5.3	·	·
CSc1cccc(N2CC(C(=O)Nc3ccccc3N3CCCC3)CC2=O)c1 (configuration not stated)	-4.1	16.2*	5.5	-1.3	19.1	6.3	6.5
NC(N)=NC(N)=Nc1cccc2ccccc12	7.6	17.0*	-0.3	7.1	13.2	-2.0	13.1
O=C(Nn1c(O)c(C=C2N=c3ccccc3=N2)sc1=S)c1ccccc1Cl	-5.3	17.1*	4.5	7.4	8.1	9.5	8.0
COCCCn1c(SCC(=O)NC2CCS(=O)(=O)C2)nnc1-c1ccc(Cl)cc1 (configuration not stated)	1.8	-0.3	0.7	-0.7	20.5	·	·
